{"source": "paper PMC6061410", "about": "(Clinical Drug Investigation, 2018)", "test": "Effect of food intake", "type": "in vivo, human", "details": "25 mg; for Cmax: human, plasma, oral, Cmax at steady state, gMean", "in_short": "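Healthy young (25 mg, group 2) and elderly (25 mg, group 5) subjects were dosed once daily with tablets. On day 12, group 2 dosed light-fed (standardised ~500 kcal breakfast 30 min pre-dose) and group 5 dosed light-fasted (no food ≥10 h before until 1 h after). Day 12 plasma profiles were compared with day 14 fasted profiles (no food ≥10 h before until 3.5 h after) as gMean ratios.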", "key": {"[1]": {"details": "young subjects, standardised light breakfast"}}}
{"smiles": "C[C@@H](Oc1ccc(S(C)(=O)=O)cc1C(=O)N1C[C@@H]2C[C@]2(c2cc(C(F)(F)F)on2)C1)C(F)(F)F", "note": "[BI 425809]", "values": [{"measurement": "gMean ratio (light fed:light fasted) steady-state AUC", "value": 105.2, "unit": "%"}, {"measurement": "gMean ratio (light fed:light fasted) steady-state Cmax", "value": 106.8, "unit": "%"}, {"measurement": "gMean ratio (light fasted:fasted) steady-state AUC", "setting": "elderly subjects", "value": 104.5, "unit": "%"}, {"measurement": "gMean ratio (light fasted:fasted) steady-state Cmax", "setting": "elderly subjects", "value": 108.3, "unit": "%"}, {"measurement": "gMean ratio (light fed:fasted) steady-state AUC", "setting": "young subjects", "value": 114.0, "unit": "%"}, {"measurement": "gMean ratio (light fed:fasted) steady-state Cmax", "setting": "young subjects", "value": 123.2, "unit": "%"}, {"measurement": "increase in steady-state AUC, light fed compared with fasted", "setting": "[1]", "value": 14, "unit": "%"}, {"measurement": "increase in steady-state Cmax, light fed compared with fasted", "setting": "[1]", "value": 23, "unit": "%"}, {"measurement": "Cmax", "setting": "healthy elderly subjects, fasted", "value": 611, "unit": "nM"}, {"measurement": "Cmax", "setting": "healthy elderly subjects, light fasted", "value": 662, "unit": "nM"}, {"measurement": "Cmax", "setting": "healthy young subjects, fasted", "value": 574, "unit": "nM"}, {"measurement": "Cmax", "setting": "healthy young subjects, fed (light fed)", "value": 707, "unit": "nM"}]}
